Measured values published in PMC11376197 (Chemical Science, 2024).

How the values were obtained:
Experiment in all cases: Cell viability assay
[1] = test system: A2780 (cisplatin-sensitive ovarian cancer cells); type: cell-based, human; conditions: read-out: IC50 A2780; 96 h of incubation
How it was run: (§1)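 Cell lines were exposed to test compounds for 96 h, with cisplatin as a reference. Complexes came from DMSO stocks and cisplatin from water stocks. Antiproliferative activity is expressed as IC50.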

[2] = test system: OVCAR-3 (high-grade serous ovarian cancer cells); type: cell-based, human; conditions: read-out: IC50 OVCAR-3; 96 h of incubation
How it was run: as §1

[3] = test system: HCT116 (colon cancer cells); type: cell-based, human; conditions: read-out: IC50 HCT116; 96 h of incubation
How it was run: as §1

[4] = test system: MRC-5 (non-cancerous lung fibroblasts); type: cell-based; conditions: read-out: IC50 MRC-5; 96 h of incubation
How it was run: as §1

N.N.[Cl][Pt][Cl] [Cisplatin]
IC50 [1]: 0.6 ± 0.2 µM
IC50 [2]: 3.1 ± 0.2 µM
IC50 [3]: 7.9 ± 0.8 µM
IC50 [4]: 2 ± 1 µM
